Screens deposited in PubChem BioAssay by Broad Institute.
This is a sample that favours compounds with a hit; in the whole collection about 5.8% have one here.
Pf Dd2 inh: P. falciparum Dd2 growth inhibitors, primary screen, SYBR Green fluorescence, single dose replicates. activity change, % at 10 µM. 94,000 compounds, 2.3% hits. 72 h; hits give low values; in the data active means activity change below about -80%; inconclusive means no clear call, values can overlap the other calls
IDH1 mut inh: inhibitors of IDH1 R132H reductase, primary screen, biochemical, plate reader, single point. Isocitrate dehydrogenase [NADP] cytoplasmic (Homo sapiens), O75874. diaphorase/resazurin fluorescence, 60 min. inhibition, % at 10 µM. 70,000 compounds, 0.18% hits. AID 624101, 2012; in the data active means inhibition above about 34%; inconclusive means no clear call, values can overlap the other calls; inactive means below about 11%;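 further: 0% = DMSO and 100% = no enzyme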
T cruzi growth-1: T. cruzi intracellular proliferation inhibitors, primary screen, cell-based, beta-gal Tulahuen parasites, NIH3T3 host, luminescence | 77,000 compounds, 5.9% hits | inhibition, % at 8.34 µM | T. cruzi beta-gal in NIH3T3, GalScreen luminescence, 90 h;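 active means mean inhibition above about 93%, with at least 55% of replicates each passing it, limit read from the data, passing the limit was not always enough; inconclusive means only one of those two conditions holds; inactive means neither condition holds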
GASC1 inh: inhibitors of GASC-1 (KDM4C) histone demethylase, primary screen, biochemical, single concentration HTS; Lysine-specific demethylase 4C (Homo sapiens), Q9H3R0; GST-KDM4C 2-372, H3K9me3 peptide, LANCE TR-FRET; inhibition, % at 12.5 µM; 96,000 compounds, 0.15% hits; AID 720574, 2013;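 active means mean replicate inhibition above about 25%, with at least 55% of replicates also reaching it, limit read from the data, passing the limit was not always enough; inconclusive means only one of those two conditions met; inactive means neither condition met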
Target sequence (Q9H3R0 2-372 limits assumed): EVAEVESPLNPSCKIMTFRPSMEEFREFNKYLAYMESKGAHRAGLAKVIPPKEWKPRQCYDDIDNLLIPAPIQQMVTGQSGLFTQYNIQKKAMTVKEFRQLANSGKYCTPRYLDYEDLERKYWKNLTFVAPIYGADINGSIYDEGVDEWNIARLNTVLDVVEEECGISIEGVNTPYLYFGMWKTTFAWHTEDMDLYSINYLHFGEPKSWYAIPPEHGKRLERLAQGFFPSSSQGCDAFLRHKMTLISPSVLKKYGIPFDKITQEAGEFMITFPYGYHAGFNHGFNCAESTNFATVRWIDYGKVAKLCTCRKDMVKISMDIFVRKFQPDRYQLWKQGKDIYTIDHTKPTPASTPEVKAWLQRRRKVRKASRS
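reagent = H3K9me3 peptide substrate, Fe(II), 2-oxoglutarate | system = GST-tagged GASC-1 (JMJD2C) catalytic fragment, aa 2-372 | amount = enzyme final amount 10 nM | read-out = Fall in 671/618 emission ratio as inhibition | medium = HEPES buffer, pH 7.5, plus ascorbate | schedule = 30 min reaction, 60 min detection, RT | measured by = LANCE TR-FRET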
T cruzi growth-2: T. cruzi intracellular proliferation inhibitors, confirmation, cell-based, NIH3T3 host, beta-gal parasite, luminescence, cherry-pick; 5,600 compounds, 72% hits; shares compounds with T cruzi growth-1; T. cruzi beta-gal in NIH3T3, GalScreen luminescence, 90 h; AID 651739, 2012; inhibition, % at 8.35 µM;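 active means mean replicate inhibition above about 95% and at least 55% of replicates individually reaching it, limit read from the data; inconclusive means only one of the two criteria is met; inactive means neither criterion is met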
T cruzi growth-3: inhibitors of intracellular T. cruzi replication, confirmation, NIH3T3 host cells, beta-gal parasites, cherry-pick, set 2. shares compounds with T cruzi growth-1. T. cruzi beta-gal in NIH3T3, GalScreen luminescence, 90 h. inhibition, % at 2.09 µM. 5,600 compounds, 21% hits;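 active means mean inhibition above about 95%, with at least 55% of replicates also reaching it, limit read from the data; inconclusive means meets just one of the two conditions; inactive means meets neither condition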;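 further: plate controls were neutral control median for no effect and positive control median for full effect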
3T3 cytotox: cytotoxicity in mouse NIH/3T3 fibroblasts, confirmation, cytotoxicity control for T. cruzi proliferation inhibitor project, cell-based, cherry-pick, single point; cytotoxicity (signal decrease), % at 8.35 µM; shares compounds with T cruzi growth-1; NIH/3T3 viability, CellTiter-Glo ATP luminescence, 90 h; 5,600 compounds, 14% hits;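 active means mean signal decrease across replicates above about 35% based on untreated-well scatter, with enough replicates individually passing, limit read from the data; inconclusive means no rule stated though some were filed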;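 further: 0% = median of neutral control wells and 100% = median of positive control wells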
NIH3T3 tox 2: NIH/3T3 fibroblast cytotoxicity, confirmation, cytotoxicity control, cell-based, cherry-pick, single point, set 2 | 5,600 compounds, 56% hits | inhibition, % at 24.9 µM | shares compounds with T cruzi growth-1 | NIH/3T3 viability, CellTiter-Glo ATP luminescence, 90 h;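 active means mean loss of cell viability signal at or above a set limit, and enough replicates individually reaching it; inconclusive means meets only the mean limit or only the replicate share; inactive means meets neither condition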;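 further: 0% = median of neutral control wells and 100% = median of positive control wells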
The depositor's hits bear a star; ? = inconclusive; nt = no result shown.

SMILES	Pf Dd2 inh	IDH1 mut inh	T cruzi growth-1	GASC1 inh	T cruzi growth-2	T cruzi growth-3	3T3 cytotox	NIH3T3 tox 2
Cc1ccc(S(=O)(=O)N(C)C[C@@H]2OCCCC[C@H](C)Oc3ccc(NC(=O)Nc4ccc(F)cc4)cc3C(=O)N([C@@H](C)CO)C[C@H]2C)cc1	?	2.2	106.4*	0.2	102.0*	52.8	-0.5	7.6
C[C@@H]1CCCCO[C@@H](CN(C)CC2CC2)[C@H](C)CN([C@@H](C)CO)C(=O)c2cc(NC(=O)Nc3ccc(F)cc3)ccc2O1	-23.3	4.9	102.7*	-0.2	87.2	-45.3	-16.1	-21.4
COCC(=O)NC[C@H]1[C@H](c2ccc(C3=CCCC3)cc2)[C@H](CO)N1C(C)=O	12.3	nt	?	2.3	-7.3	-0.3	-20.8	-22.9
Cc1ccc(S(=O)(=O)Nc2ccc3c(c2)C(=O)N([C@H](C)CO)C[C@@H](C)[C@@H](CN(C)Cc2ccc4c(c2)OCO4)OCCCC[C@@H](C)O3)cc1	-74.4	1.6	?	-1.7	105.4*	81.3	29.4	102.0*
COc1cccc(C(=O)Nc2ccc3c(c2)OC[C@@H](C)N(CCc2ccccc2)C[C@H](C)[C@@H](OC)CN(C)C3=O)c1	-2.1	-0.5	110.0*	-3.0	110.0*	55.7	-18.9	-4.9
C[C@@H]1CN([C@H](C)CO)C(=O)c2cccc(NC(=O)Nc3ccc(C(F)(F)F)cc3)c2O[C@H]1CN(C)S(=O)(=O)c1ccc(F)cc1	9.7	6.4	?	-5.2	107.8*	33.8	9.8	39.3*
Cc1ccc(S(=O)(=O)N(C)C[C@H]2OCCCC[C@@H](C)Oc3ccc(NS(=O)(=O)c4ccc(F)cc4)cc3C(=O)N([C@H](C)CO)C[C@H]2C)cc1	-75.9	-1.1	108.9*	-0.7	102.6*	?	-18.6	-30.0
C[C@@H]1CN([C@@H](C)CO)C(=O)c2cc(C3=CCCCC3)cnc2O[C@H]1CN(C)C(=O)c1cccc(F)c1	-5.6	-0.9	57.2	3.3	nt	nt	nt	nt
NCCNc1ccc([N+](=O)[O-])c(NCCO)c1	nt	-0.2	nt	nt	nt	nt	nt	nt
COc1ccccc1CC(=O)Nc1ccc(-c2noc(-c3ccccc3C)n2)cc1	nt	0.1	nt	nt	nt	nt	nt	nt
COc1ccccc1NC(=O)N[C@@H]1CC[C@H](CCn2cc(C3(O)CCCC3)nn2)O[C@H]1CO	-27.8	-0.4	16.5	0.2	nt	nt	nt	nt
CCC(=O)N1CC[C@@H]2[C@H]1c1cc(-c3ccc(F)cc3)ccc1N(C)[C@H]2CO	-3.7	nt	106.2*	-0.5	100.3*	94.3	-25.5	-6.9
N#Cc1cccc(-c2ccc3c(c2)[C@@H]2[C@@H](CCN2S(=O)(=O)c2ccccc2F)[C@@H](CO)N3)c1	16.4	nt	106.5*	0.6	98.9*	104.9*	15.2	73.4*
O=C(c1cccc(F)c1)N1CC[C@@H]2[C@H]1c1cc(C#Cc3ccc(F)cc3)ccc1N[C@@H]2CO	-0.3	nt	114.3*	-2.4	107.7*	91.0	-2.1	79.1*
CCC(=O)c1cn(CC(=O)Nc2cccc(C(F)(F)F)c2)c2ccccc12	nt	0.3	nt	nt	nt	nt	nt	nt
C[C@@H]1CCCCO[C@@H](CN(C)S(=O)(=O)c2ccccc2)[C@@H](C)CN([C@@H](C)CO)C(=O)c2cc(NC(=O)Nc3ccc(C(F)(F)F)cc3)ccc2O1	-58.7	nt	104.8*	1.0	103.3*	106.1*	36.9*	63.0*
O=S(=O)(Cc1ccccc1)N1CCCCN2[C@H](C1)[C@H](c1ccc(C#Cc3ccccc3)cc1)[C@@H]2CO	-0.1	nt	104.1*	-1.9	108.4*	?	26.4	106.6*
O=C(CSc1nnnn1-c1ccccc1F)Nc1ccc(Br)cc1	nt	0.1	nt	nt	nt	nt	nt	nt
COc1ccc(-c2nn(C)c(=O)c3ccccc23)cc1CNS(=O)(=O)c1ccc(Cl)cc1	nt	-0.2	nt	nt	nt	nt	nt	nt
COc1ccc(-c2csc(NC(=O)c3cc(-c4ccc(C)o4)nc4ccccc34)c2C#N)cc1OC	nt	-0.1	nt	nt	nt	nt	nt	nt
CO[C@@H]1CN(C)C(=O)c2cc(NC(=O)c3ccccc3F)ccc2OC[C@H](C)N(C(=O)c2ccccc2F)C[C@H]1C	-33.9	0.2	25.9	1.6	nt	nt	nt	nt
CCc1nc(SCC(=O)N2CCCc3ccccc32)n[nH]1	nt	0.1	nt	nt	nt	nt	nt	nt
C[C@@H]1CN([C@H](C)CO)C(=O)c2cc(NC(=O)C3CCCCC3)ccc2O[C@@H](C)CCCCO[C@H]1CN(C)Cc1ccccc1	-56.4	nt	98.7	8.3	nt	nt	nt	nt
COC(=O)c1ccccc1NC(=O)CN(C)S(=O)(=O)c1cc(Cl)ccc1Cl	nt	0.0	nt	nt	nt	nt	nt	nt
N#Cc1ccc(-c2ccc3c(c2)[C@@H]2[C@@H](CCN2C(=O)Cc2ccccc2)[C@@H](CO)N3)cc1	-59.7	nt	98.5*	0.6	100.2*	100.4*	7.8	39.9*
C[C@H](O)C#Cc1ccc2c(c1)O[C@@H](CN(C)Cc1ccc(-c3ccccc3)cc1)[C@@H](C)CN([C@@H](C)CO)S2(=O)=O	-31.8	-0.1	85.5	-2.2	nt	nt	nt	nt
COc1ccc(NC(=O)N(C)C[C@H]2Oc3cc(C#CCC(C)C)ccc3S(=O)(=O)N([C@@H](C)CO)C[C@H]2C)cc1	-55.2	-1.5	100.2*	nt	107.7*	72.9	-18.3	58.1*
C[C@H](CO)N1C[C@H](C)[C@H](CN(C)Cc2ccc(-c3ccccc3)cc2)Oc2c(NC(=O)c3ccncc3)cccc2C1=O	-72.5	-10.0	99.3*	-0.6	104.6*	?	56.0*	47.4*
Cc1noc(C)c1S(=O)(=O)N(C)C[C@H]1OCCCC[C@H](C)Oc2ccc(NC(=O)Nc3ccc4c(c3)OCO4)cc2C(=O)N([C@@H](C)CO)C[C@@H]1C	-78.1	1.1	?	-0.9	106.0*	4.0	0.0	-2.6
C[C@H](CO)N1C[C@H](C)[C@@H](CN(C)Cc2ccc(F)cc2)Oc2cc(C#Cc3ccccn3)ccc2S1(=O)=O	-33.5	0.0	126.8*	-33.2	105.8*	102.4*	4.1	-10.1
